Results from ChEMBL document CHEMBL1649115, “Enhanced susceptibility to antifungal oligopeptides in yeast strains overexpressing ABC multidrug efflux pumps” (Antimicrob Agents Chemother, 2008).
Converted amounts (≈) assume the structure as drawn. Non-standard residues stand in square brackets, D forms with d. Residues, ends and D or L forms follow the SMILES beside them. *: point of attachment. Phe(3-F) = N[C@@H](Cc1cccc(F)c1)C(=O)O; Ethyl(2-NH2) = NCC*

Experiments:
Saccharomyces cerevisiae [1] = assay: Antifungal activity against Saccharomyces cerevisiae ADCDR2 expressing Candida albicans CDR2 efflux pump in YNPG-proline medium after 24 hrs by microdilution method; assay type: functional; conditions: ADCDR2, 24 h
Saccharomyces cerevisiae [2] = assay: Antifungal activity against Saccharomyces cerevisiae ADMDR1 expressing Candida albicans MDR1 efflux pump in YNPG-proline medium after 24 hrs by microdilution method; assay type: functional; conditions: ADMDR1, 24 h
Candida albicans [3] = assay: Antifungal activity against fluconazole sensitive Candida albicans isolate B3 in RPMI-1640 buffered medium after 24 hrs by microdilution method; assay type: functional
How it was run: (§1)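 C. albicans cells were grown in 2% glucose, 1% yeast extract, 1% Bacto peptone medium before testing. […] CARE-2 fingerprinting confirmed that each pair is a single strain.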

Saccharomyces cerevisiae [4] = assay: Antifungal activity against Saccharomyces cerevisiae ADCDR1 expressing Candida albicans CDR1 efflux pump in YNPG-proline medium after 24 hrs by microdilution method; assay type: functional; conditions: ADCDR1, 24 h
Candida albicans [5] = assay: Antifungal activity against fluconazole sensitive Candida albicans isolate Gu4 in RPMI-1640 buffered medium after 24 hrs by microdilution method; assay type: functional; how it was run: as §1
Candida albicans [6] = assay: Antifungal activity against wild type Candida albicans 10261 in RPMI-1640 buffered medium after 24 hrs by microdilution method; assay type: functional; how it was run: as §1
Candida albicans [7] = assay: Antifungal activity against fluconazole resistant Candida albicans isolate Gu5 overexpressing CDR1 and CDR2 in RPMI-1640 buffered medium after 24 hrs by microdilution method; assay type: functional; conditions: isolate Gu5, 24 h
How it was run: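 C. albicans cells were grown in 2% glucose, 1% yeast extract, 1% Bacto peptone medium before testing. CARE-2 fingerprinting confirmed that each pair is a single strain.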

Candida albicans [8] = assay: Antifungal activity against fluconazole resistant Candida albicans isolate B4 overexpressing MDR1 in RPMI-1640 buffered medium after 24 hrs by microdilution method; assay type: functional; how it was run: as §1
Saccharomyces cerevisiae [9] = assay: Antifungal activity against Saccharomyces cerevisiae AD12345678 in YNPG-proline medium after 24 hrs by microdilution method; assay type: functional; conditions: AD12345678, 24 h
Saccharomyces cerevisiae [10] = assay: Antifungal activity against wild type Saccharomyces cerevisiae ATCC 9763 in YNPG-proline medium after 24 hrs by microdilution method; assay type: functional; conditions: ATCC 9763, 24 h
Saccharomyces cerevisiae [11] = assay: Prodrug stability in Saccharomyces cerevisiae AD12345678 assessed as compound cleavage rate measured per mg of protein; assay type: ADME, organism-based; conditions: in vivo
Saccharomyces cerevisiae [12] = assay: Drug uptake in Saccharomyces cerevisiae ADCDR2 expressing Candida albicans CDR2 efflux pump at 200 uM pretreated for 10 mins measured after 60 mins by fluorescamine staining; assay type: ADME, organism-based; conditions: in vivo, 1 h
Saccharomyces cerevisiae [13] = assay: Prodrug stability in Saccharomyces cerevisiae ADCDR2 expressing Candida albicans CDR2 efflux pump assessed as compound cleavage rate measured per mg of protein; assay type: ADME, organism-based; conditions: in vivo
Candida albicans [14] = assay: Prodrug stability in fluconazole sensitive Candida albicans isolate Gu4 assessed as compound cleavage rate measured per mg of protein; assay type: ADME, organism-based; conditions: in vivo
How it was run: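 Oligopeptides were incubated with cell extracts of the yeast cells, and their hydrolytic enzymes cleaved them. The amino acids released were quantified by the Cd-ninhydrin method.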

Candida albicans [15] = assay: Prodrug stability in fluconazole sensitive Candida albicans isolate B3 assessed as compound cleavage rate measured per mg of protein; assay type: ADME, organism-based; conditions: in vivo
Saccharomyces cerevisiae [16] = assay: Prodrug stability in wild type Saccharomyces cerevisiae ATCC 9763 assessed as compound cleavage rate measured per mg of protein; assay type: ADME, organism-based; conditions: in vivo
Saccharomyces cerevisiae [17] = assay: Drug uptake in Saccharomyces cerevisiae ADMDR1 expressing Candida albicans MDR1 efflux pump at 200 uM pretreated for 10 mins measured after 60 mins by fluorescamine staining; assay type: ADME, organism-based; conditions: in vivo, 1 h
Saccharomyces cerevisiae [18] = assay: Drug uptake in Saccharomyces cerevisiae AD12345678 at 200 uM pretreated for 10 mins measured after 60 mins by fluorescamine staining; assay type: ADME, organism-based; conditions: in vivo, 1 h
Saccharomyces cerevisiae [19] = assay: Prodrug stability in Saccharomyces cerevisiae ADMDR1 expressing Candida albicans MDR1 efflux pump assessed as compound cleavage rate measured per mg of protein; assay type: ADME, organism-based; conditions: in vivo
Saccharomyces cerevisiae [20] = assay: Prodrug stability in Saccharomyces cerevisiae ADCDR1 expressing Candida albicans CDR1 efflux pump assessed as compound cleavage rate measured per mg of protein; assay type: ADME, organism-based; conditions: in vivo
Candida albicans [21] = assay: Prodrug stability in wild type Candida albicans 10261 assessed as compound cleavage rate measured per mg of protein; assay type: ADME, organism-based; conditions: in vivo
Saccharomyces cerevisiae [22] = assay: Drug uptake in Saccharomyces cerevisiae ADCDR1 expressing Candida albicans CDR1 efflux pump at 200 uM pretreated for 10 mins measured after 60 mins by fluorescamine staining; assay type: ADME, organism-based; conditions: in vivo, 1 h
Saccharomyces cerevisiae [23] = assay: Antifungal activity against Saccharomyces cerevisiae ADMDR1 expressing Candida albicans MDR1 efflux pump in YNPG medium containing 1 mg/ml […] after 24 hrs by microdilution method; assay type: functional; conditions: ADMDR1, 24 h
Saccharomyces cerevisiae [24] = assay: Antifungal activity against Saccharomyces cerevisiae ADCDR1 expressing Candida albicans CDR1 efflux pump in YNPG medium containing 1 mg/ml […] after 24 hrs by microdilution method; assay type: functional; conditions: ADCDR1, 24 h
Saccharomyces cerevisiae [25] = assay: Antifungal activity against wild type Saccharomyces cerevisiae ATCC 9763 in YNPG medium containing 1 mg/ml […] after 24 hrs by microdilution method; assay type: functional; conditions: ATCC 9763, 24 h
Saccharomyces cerevisiae [26] = assay: Antifungal activity against Saccharomyces cerevisiae AD12345678 in YNPG medium containing 1 mg/ml […] after 24 hrs by microdilution method; assay type: functional; conditions: AD12345678, 24 h
Saccharomyces cerevisiae [27] = assay: Antifungal activity against Saccharomyces cerevisiae ADCDR2 expressing Candida albicans CDR2 efflux pump in YNPG medium containing 1 mg/ml […] after 24 hrs by microdilution method; assay type: functional; conditions: ADCDR2, 24 h
[28] = Candida albicans, isolate B3, 24 h, read-out: MIC
[29] = Candida albicans, isolate Gu4, 24 h, read-out: MIC
[30] = Candida albicans, 10261, 24 h, read-out: MIC
[31] = Candida albicans, isolate B4, 24 h, read-out: MIC

SMILES | MIC (Saccharomyces cerevisiae [1]) | MIC (Saccharomyces cerevisiae [2]) | MIC (Candida albicans [3]; [28]) | MIC (Saccharomyces cerevisiae [4]) | MIC (Candida albicans [5]; [29]) | MIC (Candida albicans [6]; [30]) | MIC (Candida albicans [7]) | MIC (Candida albicans [8]; [31]) | MIC (Saccharomyces cerevisiae [9]) | MIC (Saccharomyces cerevisiae [10]) | Drug uptake (Saccharomyces cerevisiae [12]) | Drug uptake (Saccharomyces cerevisiae [17]) | Drug uptake (Saccharomyces cerevisiae [18]) | Drug uptake (Saccharomyces cerevisiae [22]) | also measured
CC(C)C[C@H](NC(=O)[C@@H](N)COCCN)C(=O)NCC(=O)O | 1 µg/mL (≈ 3.14 µM) | 4 µg/mL (≈ 12.6 µM) | 64 µg/mL (≈ 201 µM) | 1 µg/mL (≈ 3.14 µM) | 256 µg/mL (≈ 804 µM) | 128 µg/mL (≈ 402 µM) | 16 µg/mL (≈ 50.3 µM) | 32 µg/mL (≈ 101 µM) | 4 µg/mL (≈ 12.6 µM) | 8 µg/mL (≈ 25.1 µM) |  |  |  |  | 
CSCC[C@H](NC(=O)[C@@H](N)CCSC)C(=O)N[C@@H](Cc1cccc(F)c1)C(=O)O (H-Met-Met-[Phe(3-F)]-OH) | 32 µg/mL (≈ 71.8 µM) | 256 µg/mL (≈ 575 µM) | 128 µg/mL (≈ 287 µM) | 32 µg/mL (≈ 71.8 µM) | 128 µg/mL (≈ 287 µM) | 128 µg/mL (≈ 287 µM) | 32 µg/mL (≈ 71.8 µM) | 128 µg/mL (≈ 287 µM) | 512 µg/mL (≈ 1150 µM) | 256 µg/mL (≈ 575 µM) | 1.23 nmol/min/mg | 0.67 nmol/min/mg | 0.64 nmol/min/mg | 1.11 nmol/min/mg | Stability (Saccharomyces cerevisiae [11]): 14 nmol/min; Stability (Saccharomyces cerevisiae [13]): 14 nmol/min; Stability (Candida albicans [14]): 20 nmol/min; Stability (Candida albicans [15]): 20 nmol/min; Stability (Saccharomyces cerevisiae [16]): 14 nmol/min; Stability (Saccharomyces cerevisiae [19]): 14 nmol/min; Stability (Saccharomyces cerevisiae [20]): 14 nmol/min; Stability (Candida albicans [21]): 20 nmol/min
[N-]=[N+]=CC(=O)CC[C@H](N)C(=O)O [6-DIAZO-5-OXO-L-NORLEUCINE] |  |  | 4 µg/mL (≈ 23.4 µM) |  | 4 µg/mL (≈ 23.4 µM) | 4 µg/mL (≈ 23.4 µM) | 1 µg/mL (≈ 5.84 µM) | 4 µg/mL (≈ 23.4 µM) |  |  | 2.25 nmol/min/mg | 1.98 nmol/min/mg | 2 nmol/min/mg | 2.32 nmol/min/mg | MIC (Saccharomyces cerevisiae [23]): 0.5 µg/mL (≈ 2.92 µM); MIC (Saccharomyces cerevisiae [24]): 0.125 µg/mL (≈ 0.73 µM); MIC (Saccharomyces cerevisiae [25]): 0.5 µg/mL (≈ 2.92 µM); MIC (Saccharomyces cerevisiae [26]): 0.5 µg/mL (≈ 2.92 µM); MIC (Saccharomyces cerevisiae [27]): 0.25 µg/mL (≈ 1.46 µM)
CC(C)C[C@H](NC(=O)[C@H](CC(C)C)NC(=O)[C@@H](N)COCCN)C(=O)NCC(=O)O (H-S(Ethyl(2-NH2))LLG-OH) | 32 µg/mL (≈ 74.2 µM) | 64 µg/mL (≈ 148 µM) |  | 16 µg/mL (≈ 37.1 µM) |  |  |  |  | 64 µg/mL (≈ 148 µM) | 64 µg/mL (≈ 148 µM) |  |  |  |  | 
NC(Cc1cccc(F)c1)C(=O)O (stereo unspecified) [M-FLUOROPHENYLALANINE] |  |  | 128 µg/mL (≈ 699 µM) |  | 128 µg/mL (≈ 699 µM) | 256 µg/mL (≈ 1400 µM) | 128 µg/mL (≈ 699 µM) | 128 µg/mL (≈ 699 µM) |  |  | 1.86 nmol/min/mg | 1.63 nmol/min/mg | 1.78 nmol/min/mg | 2.57 nmol/min/mg | MIC (Saccharomyces cerevisiae [23]): 32 µg/mL (≈ 175 µM); MIC (Saccharomyces cerevisiae [24]): 16 µg/mL (≈ 87.3 µM); MIC (Saccharomyces cerevisiae [25]): 32 µg/mL (≈ 175 µM); MIC (Saccharomyces cerevisiae [26]): 32 µg/mL (≈ 175 µM); MIC (Saccharomyces cerevisiae [27]): 16 µg/mL (≈ 87.3 µM)
OC(Cn1cncn1)(Cn1cncn1)c1ccc(F)cc1F [FLUCONAZOLE] | 16 µg/mL (≈ 52.2 µM) | 32 µg/mL (≈ 104 µM) | 4 µg/mL (≈ 13.1 µM) | 32 µg/mL (≈ 104 µM) | 8 µg/mL (≈ 26.1 µM) | 4 µg/mL (≈ 13.1 µM) |  | 64 µg/mL (≈ 209 µM) | 1 µg/mL (≈ 3.27 µM) | 2 µg/mL (≈ 6.53 µM) |  |  |  |  | MIC (Candida albicans [3]): 4 µg/mL (≈ 13.1 µM); MIC (Candida albicans [5]): 8 µg/mL (≈ 26.1 µM); MIC (Candida albicans [6]): 4 µg/mL (≈ 13.1 µM); MIC (Candida albicans [8]): 64 µg/mL (≈ 209 µM)
C[C@H](NC(=O)[C@H](Cc1cnc[nH]1)NC(=O)[C@H](CO)NC(=O)[C@@H](N)CC(=O)O)C(=O)N[C@@H](CCCCN)C(=O)N[C@@H](CCCNC(=N)N)C(=O)N[C@@H](Cc1cnc[nH]1)C(=O)N[C@@H](Cc1cnc[nH]1)C(=O)NCC(=O)N[C@@H](Cc1ccc(O)cc1)C(=O)N[C@@H](CCCCN)C(=O)N[C@@H](CCCNC(=N)N)C(=O)N[C@@H](CCCCN)C(=O)N[C@@H](Cc1ccccc1)C(=O)N[C@@H](Cc1cnc[nH]1)C(=O)N[C@@H](CCC(=O)O)C(=O)N[C@@H](CCCCN)C(=O)N[C@@H](Cc1cnc[nH]1)C(=O)N[C@@H](Cc1cnc[nH]1)C(=O)N[C@@H](CO)C(=O)N[C@@H](Cc1cnc[nH]1)C(=O)N[C@@H](CCCNC(=N)N)C(=O)NCC(=O)N[C@@H](Cc1ccc(O)cc1)C(=O)O [HISTATIN 5] | 128 µg/mL (≈ 42.2 µM) | 128 µg/mL (≈ 42.2 µM) | 32 µg/mL (≈ 10.5 µM) | 128 µg/mL (≈ 42.2 µM) | 32 µg/mL (≈ 10.5 µM) | 32 µg/mL (≈ 10.5 µM) | 32 µg/mL (≈ 10.5 µM) | 32 µg/mL (≈ 10.5 µM) | 128 µg/mL (≈ 42.2 µM) | 128 µg/mL (≈ 42.2 µM) |  |  |  |  | Stability (Candida albicans [14]): 0.3 nmol/min; Stability (Candida albicans [15]): 0.3 nmol/min; Stability (Candida albicans [21]): 0.3 nmol/min
